The text below walks through data of ChEMBL document CHEMBL3351726 (J Med Chem, 2014).

Calls of active or inactive are those of the source. No cut-off for these calls is given here. Residues, ends and D or L forms follow the SMILES beside them.

The nature of data set [1]: Retention time of the compound measured over 6 mins at flow rate of 0.5 mL/min by HPLC. In kind it is physicochemical. As to conditions: 0.1 h.
For data set [2], the target named is T1, Sodium channel protein type 9 subunit alpha (Homo sapiens, UniProt Q15858). Description: Inhibition of human Nav1.7 expressed in HEK-293 cells assessed as inhibition of channel-mediated current at 1 nM by time-course experiment. In kind it is cell-based. As to conditions: HEK293. Summed up:
(§1)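 HEK-293 cells on poly-D-lysine-coated dishes in DMEM at 37 °C, 5% CO2; recorded 12−48 h after plating. Whole-cell voltage-clamp sodium currents under continuous perfusion with extracellular solution. Compounds applied via a gravity-driven superfusion pipette array with its outlet about 100 μm from the cell.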
Target sequence in this assay (Q15858 whole entry, looked up, the tested form may be a part): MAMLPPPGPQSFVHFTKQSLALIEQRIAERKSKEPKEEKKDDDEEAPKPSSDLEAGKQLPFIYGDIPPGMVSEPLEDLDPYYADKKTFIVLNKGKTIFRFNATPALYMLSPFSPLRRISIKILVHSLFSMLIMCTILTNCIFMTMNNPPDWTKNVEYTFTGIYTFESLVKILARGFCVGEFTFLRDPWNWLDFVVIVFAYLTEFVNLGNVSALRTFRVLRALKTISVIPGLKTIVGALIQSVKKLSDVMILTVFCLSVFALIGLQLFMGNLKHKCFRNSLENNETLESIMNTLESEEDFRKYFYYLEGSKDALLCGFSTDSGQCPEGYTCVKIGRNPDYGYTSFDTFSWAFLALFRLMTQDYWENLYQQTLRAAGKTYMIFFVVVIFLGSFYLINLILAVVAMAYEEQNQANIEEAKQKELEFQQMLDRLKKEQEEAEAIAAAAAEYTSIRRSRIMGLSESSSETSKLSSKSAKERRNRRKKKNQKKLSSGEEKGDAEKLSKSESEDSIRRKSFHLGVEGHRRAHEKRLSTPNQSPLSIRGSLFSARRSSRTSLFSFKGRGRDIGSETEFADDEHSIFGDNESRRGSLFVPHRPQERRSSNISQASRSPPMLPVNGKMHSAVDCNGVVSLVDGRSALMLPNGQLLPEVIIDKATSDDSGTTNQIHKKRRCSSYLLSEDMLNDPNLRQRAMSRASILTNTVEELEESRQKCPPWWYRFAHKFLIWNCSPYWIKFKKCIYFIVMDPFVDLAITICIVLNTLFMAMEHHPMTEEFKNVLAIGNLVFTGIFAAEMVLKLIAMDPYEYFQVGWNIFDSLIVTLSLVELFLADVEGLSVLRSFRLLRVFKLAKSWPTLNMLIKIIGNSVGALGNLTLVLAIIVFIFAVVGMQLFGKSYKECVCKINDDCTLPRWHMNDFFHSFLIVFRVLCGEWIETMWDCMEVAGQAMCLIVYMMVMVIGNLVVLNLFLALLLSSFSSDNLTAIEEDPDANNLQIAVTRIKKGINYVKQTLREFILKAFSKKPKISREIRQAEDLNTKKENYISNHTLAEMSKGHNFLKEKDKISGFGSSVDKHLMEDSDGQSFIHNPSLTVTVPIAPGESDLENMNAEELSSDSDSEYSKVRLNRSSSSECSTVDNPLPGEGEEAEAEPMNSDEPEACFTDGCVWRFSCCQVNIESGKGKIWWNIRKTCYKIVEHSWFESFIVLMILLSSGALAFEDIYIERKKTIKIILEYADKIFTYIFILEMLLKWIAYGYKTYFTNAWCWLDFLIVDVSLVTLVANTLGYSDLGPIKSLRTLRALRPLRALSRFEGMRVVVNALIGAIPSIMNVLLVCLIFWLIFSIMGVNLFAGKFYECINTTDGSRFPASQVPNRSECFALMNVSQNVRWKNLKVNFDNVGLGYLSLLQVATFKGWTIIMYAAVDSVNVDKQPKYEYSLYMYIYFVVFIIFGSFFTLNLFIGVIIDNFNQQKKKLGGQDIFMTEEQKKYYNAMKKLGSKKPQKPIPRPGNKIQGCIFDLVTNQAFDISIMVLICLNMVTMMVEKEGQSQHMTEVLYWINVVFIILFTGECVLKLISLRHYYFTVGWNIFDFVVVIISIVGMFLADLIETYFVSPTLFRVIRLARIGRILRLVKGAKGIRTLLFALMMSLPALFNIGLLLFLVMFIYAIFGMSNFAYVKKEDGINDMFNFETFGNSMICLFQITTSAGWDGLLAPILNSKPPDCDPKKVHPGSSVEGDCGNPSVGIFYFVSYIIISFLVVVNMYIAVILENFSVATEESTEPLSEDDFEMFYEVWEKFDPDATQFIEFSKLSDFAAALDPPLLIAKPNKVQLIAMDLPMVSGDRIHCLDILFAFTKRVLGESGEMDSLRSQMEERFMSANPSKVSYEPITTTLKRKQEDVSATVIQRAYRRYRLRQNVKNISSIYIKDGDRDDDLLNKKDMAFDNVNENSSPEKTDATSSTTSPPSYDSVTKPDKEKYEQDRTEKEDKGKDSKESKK

Data set [3] addresses T1, Sodium channel protein type 9 subunit alpha. Description: Inhibition of human Nav1.7 expressed in HEK-293 cells assessed as inhibition of channel-mediated current at 1 nM followed by wash-out and compound treatment at 0.1 nM by time-course experiment relative to initial peak amplitude. The settings on record: HEK293. In kind it is cell-based. Summed up: as §1
Target sequence in this assay (Q15858 whole entry, looked up, the tested form may be a part): as above
The target is the same in data set [4]. Description: Inhibition of human Nav1.7 expressed in HEK-293 cells at -130 to -110 mV holding potential by whole-cell voltage clamp analysis. In kind it is cell-based, HEK293.
Target sequence in this assay (Q15858 whole entry, the tested form may be a part): as the sequence (Q15858 whole entry, looked up, the tested form may be a part) above
The test system of another data set is HEK293. As to the kind of experiment: Selectivity ratio of IC50 for rat Nav1.2 expressed in HEK-293 cells to IC50 for human Nav1.7 expressed in HEK-293 cells. In kind it is cell-based.
Data set [5] in a line: Retention time of the compound measured over 30 mins at flow rate of 1 mL/min by HPLC. As to conditions: 0.5 h. Type of data set: physicochemical. Summed up:
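Reversed-phase analytical HPLC or LC−MS on a SymmetryShield RP18 column (5 μm, 4.6 × 150 mm). Gradient 10−60% B over 30 min at 1 mL/min; A = 0.1% TFA in water, B = 0.1% TFA in acetonitrile.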

Data set [6] in a line: Retention time of the compound measured over 15 mins at flow rate of 1 mL/min by HPLC.

As to `CNC(=O)[C@H](Cc1c[nH]c2ccccc12)NC(=O)[C@H](CC(C)C)NC(=O)[C@H](CCCCN)NC(=O)[C@H](CCCCN)NC(=O)[C@H](CCCCN)NC(=O)[C@@H]1CSSC[C@@H]2NC(=O)[C@H](CCCCN)NC(=O)[C@H](CCCNC(=N)N)NC(=O)[C@H](CCC(=O)O)NC(=O)[C@H](CO)NC(=O)[C@H](CC(=O)O)NC(=O)[C@@H]3CSSC[C@H](NC(=O)[C@H](C(C)C)NC(=O)[C@H](CCSC)NC(=O)CNC(=O)[C@H](CCC(=O)O)NC(=O)[C@H](CSSC[C@H](NC(=O)[C@@H](N)Cc4ccc(O)cc4)C(=O)N[C@@H](CCC(N)=O)C(=O)N[C@@H](CCCCN)C(=O)N[C@@H](Cc4c[nH]c5ccccc45)C(=O)N[C@@H](CCSC)C(=O)N[C@@H](Cc4c[nH]c5ccccc45)C(=O)N[C@@H]([C@@H](C)O)C(=O)N3)NC2=O)C(=O)N[C@@H](CCCNC(=N)N)C(=O)N[C@@H](CC(C)C)C(=O)N[C@@H](Cc2c[nH]c3ccccc23)C(=O)N1`, the Retention_time in data set [1] came out at 2.52 min; in data set [5], 12.44 min. The inhibition – broadly, how much of the control response was suppressed – in data set [2] was “Active”. Moreover, in data set [3], the inhibition came out at 80%. The half-inhibitory concentration (IC50) (commonly the point on the concentration scale where inhibition reaches its midpoint) in data set [4] was found to be 0.042 nM. For the same compound, the Ratio IC50 with HEK293 worked out at 83.
Consider `COC(=O)[C@H](Cc1c[nH]c2ccccc12)NC(=O)[C@H](CC(C)C)NC(=O)[C@H](CCCCN)NC(=O)[C@H](CCCCN)NC(=O)[C@H](CCCCN)NC(=O)[C@@H]1CSSC[C@@H]2NC(=O)[C@H](CCCCN)NC(=O)[C@H](CCCNC(=N)N)NC(=O)[C@H](CCC(=O)O)NC(=O)[C@H](CO)NC(=O)[C@H](CC(=O)O)NC(=O)[C@@H]3CSSC[C@H](NC(=O)[C@H](C(C)C)NC(=O)[C@H](CCSC)NC(=O)CNC(=O)[C@H](CCC(=O)O)NC(=O)[C@H](CSSC[C@H](NC(=O)[C@@H](N)Cc4ccc(O)cc4)C(=O)N[C@@H](CCC(N)=O)C(=O)N[C@@H](CCCCN)C(=O)N[C@@H](Cc4c[nH]c5ccccc45)C(=O)N[C@@H](CCSC)C(=O)N[C@@H](Cc4c[nH]c5ccccc45)C(=O)N[C@@H]([C@@H](C)O)C(=O)N3)NC2=O)C(=O)N[C@@H](CCCNC(=N)N)C(=O)N[C@@H](CC(C)C)C(=O)N[C@@H](Cc2c[nH]c3ccccc23)C(=O)N1`, for which the Retention_time in data set [1] was 2.93 min; in data set [5], 13.17 min. The IC50 in data set [4] stood at 0.6 nM. Also, the Ratio IC50 in the data set on HEK293 is 5.
For `CSCC[C@@H]1NC(=O)CNC(=O)[C@H](CCC(=O)O)NC(=O)[C@@H]2CSSC[C@H](NC(=O)[C@@H](N)Cc3ccc(O)cc3)C(=O)N[C@@H](CCC(N)=O)C(=O)N[C@@H](CCCCN)C(=O)N[C@@H](Cc3c[nH]c4ccccc34)C(=O)N[C@@H](CCSC)C(=O)N[C@@H](Cc3c[nH]c4ccccc34)C(=O)N[C@@H]([C@@H](C)O)C(=O)N[C@H]3CSSC[C@H](NC(=O)[C@H](C(C)C)NC1=O)C(=O)N[C@@H](CCCNC(=N)N)C(=O)N[C@@H](CC(C)C)C(=O)N[C@@H](Cc1c[nH]c4ccccc14)C(=O)N[C@H](C(=O)N[C@@H](CCCCN)C(=O)N[C@@H](CCCCN)C(=O)N[C@@H](CCCCN)C(=O)N[C@@H](CC(C)C)C(=O)N[C@@H](Cc1c[nH]c4ccccc14)C(=O)Nc1ccccc1)CSSC[C@H](NC(=O)[C@H](CCCCN)NC(=O)[C@H](CCCNC(=N)N)NC(=O)[C@H](CCC(=O)O)NC(=O)[C@H](CO)NC(=O)[C@H](CC(=O)O)NC3=O)C(=O)N2` the same measures were 2.57 min, 14.13 min, 0.8 nM and 4.
As for `CSCC[C@@H]1NC(=O)[C@H](Cc2c[nH]c3ccccc23)NC(=O)[C@H](CCCCN)NC(=O)[C@H](CCC(N)=O)NC(=O)[C@@H](NC(=O)[C@@H](N)Cc2ccc(O)cc2)CSSC[C@@H]2NC(=O)[C@@H]3CSSC[C@@H](C(=O)N[C@@H](CCCCN)C(=O)N[C@@H](CCCCN)C(=O)N[C@@H](CCCCN)C(=O)N[C@@H](CC(C)C)C(=O)N[C@@H](Cc4c[nH]c5ccccc45)C(=O)O)NC(=O)[C@H](Cc4c[nH]c5ccccc45)NC(=O)[C@H](CC(C)C)NC(=O)[C@H](CCC(=O)O)NC(=O)[C@H](CSSC[C@H](NC(=O)[C@H]([C@@H](C)O)NC(=O)[C@H](Cc4c[nH]c5ccccc45)NC1=O)C(=O)N[C@@H](CC(=O)O)C(=O)N[C@@H](CO)C(=O)N[C@@H](CCC(=O)O)C(=O)N[C@@H](CCCNC(=N)N)C(=O)N[C@@H](CCCCN)C(=O)N3)NC(=O)[C@H](C(C)C)NC(=O)[C@H](Cc1ccc(O)cc1)NC(=O)CNC(=O)[C@H](CCC(=O)O)NC2=O`, the IC50 in data set [4] was more than 3000 nM. In addition, the Retention_time in data set [6] was found to be 9.09 min; in data set [5], 14.36 min.
For `CSCC[C@@H]1NC(=O)[C@H](Cc2c[nH]c3ccccc23)NC(=O)[C@H](CCCCN)NC(=O)[C@H](CCC(N)=O)NC(=O)[C@@H](NC(=O)[C@@H](N)Cc2ccc(O)cc2)CSSC[C@@H]2NC(=O)[C@@H]3CSSC[C@@H](C(=O)N[C@@H](CCCCN)C(=O)N[C@@H](CCCCN)C(=O)N[C@@H](CCCCN)C(=O)N[C@@H](CC(C)C)C(=O)N[C@@H](Cc4c[nH]c5ccccc45)C(=O)O)NC(=O)[C@H](Cc4c[nH]c5ccccc45)NC(=O)[C@H](CC(C)C)NC(=O)[C@H](CCCNC(=N)N)NC(=O)[C@H](CSSC[C@H](NC(=O)[C@H]([C@@H](C)O)NC(=O)[C@H](Cc4c[nH]c5ccccc45)NC1=O)C(=O)N[C@@H](CC(=O)O)C(=O)N[C@@H](CCC(=O)O)C(=O)N[C@@H](CCC(=O)O)C(=O)N[C@@H](CCCNC(=N)N)C(=O)N[C@@H](CCCCN)C(=O)N3)NC(=O)[C@H](C(C)C)NC(=O)[C@H](CC(C)C)NC(=O)CNC(=O)[C@H](CCC(=O)O)NC2=O` (HELM PEPTIDE1{Y.C.Q.K.W.M.W.T.C.D.E.E.R.K.C.C.E.G.L.V.C.R.L.W.C.K.K.K.L.W}$PEPTIDE1,PEPTIDE1,2:R3-16:R3|PEPTIDE1,PEPTIDE1,9:R3-21:R3|PEPTIDE1,PEPTIDE1,15:R3-25:R3$$$V2.0), in that order: 293 nM, 8.66 min and 14.78 min.
For `CC[C@H](C)[C@H](NC(=O)[C@@H](NC(=O)[C@H](CCCCN)NC(=O)[C@H](CCCCN)NC(=O)[C@H](CCCCN)NC(=O)[C@@H]1CSSC[C@@H]2NC(=O)[C@H](CCCCN)NC(=O)[C@H](CCCNC(=N)N)NC(=O)[C@H](C)NC(=O)[C@H](CO)NC(=O)[C@H](CC(=O)O)NC(=O)[C@@H]3CSSC[C@H](NC(=O)[C@H](C(C)C)NC(=O)[C@H](CC(C)C)NC(=O)CNC(=O)[C@H](CCC(=O)O)NC(=O)[C@H](CSSC[C@H](NC(=O)[C@@H](N)Cc4ccc(O)cc4)C(=O)N[C@@H](CCC(N)=O)C(=O)N[C@@H](CCCCN)C(=O)N[C@@H](Cc4c[nH]c5ccccc45)C(=O)N[C@@H](CCSC)C(=O)N[C@@H](Cc4c[nH]c5ccccc45)C(=O)N[C@@H]([C@@H](C)O)C(=O)N3)NC2=O)C(=O)N[C@@H](CCCNC(=N)N)C(=O)N[C@@H](CC(C)C)C(=O)N[C@@H](Cc2c[nH]c3ccccc23)C(=O)N1)C(C)C)C(=O)O` (HELM PEPTIDE1{Y.C.Q.K.W.M.W.T.C.D.S.A.R.K.C.C.E.G.L.V.C.R.L.W.C.K.K.K.V.I}$PEPTIDE1,PEPTIDE1,2:R3-16:R3|PEPTIDE1,PEPTIDE1,9:R3-21:R3|PEPTIDE1,PEPTIDE1,15:R3-25:R3$$$V2.0) the same measures were 4 nM, 9 min and 14.79 min.
`[H][C@]12CSSC[C@@H](C(=O)N[C@@H](CCCCN)C(=O)N[C@@H](CCCCN)C(=O)N[C@@H](CC(C)C)C(=O)N[C@@H](Cc3c[nH]c4ccccc34)C(=O)O)NC(=O)[C@H](Cc3c[nH]c4ccccc34)NC(=O)[C@H](CC(C)C)NC(=O)[C@H](CCCNC(=N)N)NC(=O)[C@]3([H])CSSC[C@]([H])(NC(=O)[C@]([H])([C@@H](C)O)NC(=O)[C@H](Cc4c[nH]c5ccccc45)NC(=O)[C@H](CCSC)NC(=O)[C@H](Cc4c[nH]c5ccccc45)NC(=O)[C@H](CCCCN)NC(=O)[C@H](CCC(N)=O)NC(=O)[C@@H](NC(=O)[C@@H](N)Cc4ccc(O)cc4)CSSC[C@]([H])(NC1=O)C(=O)N[C@@H](CCC(=O)O)C(=O)NCC(=O)N[C@@H](CC(C)C)C(=O)N[C@@H](C(C)C)C(=O)N3)C(=O)N[C@@H](CC(=O)O)C(=O)N[C@@H](CO)C(=O)N[C@@H](C)C(=O)N[C@@H](CCCNC(=N)N)C(=O)N[C@@H](CCCCN)C(=O)N2` (HELM PEPTIDE1{Y.C.Q.K.W.M.W.T.C.D.S.A.R.K.C.C.E.G.L.V.C.R.L.W.C.K.K.L.W}$PEPTIDE1,PEPTIDE1,2:R3-16:R3|PEPTIDE1,PEPTIDE1,9:R3-21:R3|PEPTIDE1,PEPTIDE1,15:R3-25:R3$$$V2.0) had an IC50 in data set [4] of 67 nM. The values for the Retention_time in data set [6] and in data set [5] were 9.25 min and 15.35 min, respectively. Moreover, the Ratio IC50 in the data set on HEK293 amounted to 1.
